OX1R antag-1: blocks the human orexin 1 receptor; OX1R-expressing cells, FRET antagonist read-out; inhibition, % at 6.6 µM; 330,000 compounds, 1.8% hits; AID 485270; in the data active = inhibition mostly above about 38%, no sharp cut-off; inactive = mostly below about 40%;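 note: 0% = agonist challenge alone and 100% = reference antagonist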
CHO parental Ca: counter-screen for OX1R antagonists: effect in parental CHO cells. 330,000 compounds, 0.63% hits. inhibition, % at 5.6 µM. parental CHO-K1, ATP-induced calcium, Fluo-8 fluorescence;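 active = inhibition above that plate's mean sample inhibition plus 3 SD, cut at about 26% in these data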;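 note: 0% = ATP-challenged DMSO wells and 100% = DMSO wells without ATP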
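Material – parental CHO cells · Reagent – ATP stimulus · Compound – single nominal dose of 5.6 µM per compound · Detection – Fluo-8 fluorescence · Read-out basis – percent inhibition of calcium signal · Controls – ATP-challenged DMSO wells low, unchallenged DMSO wells high · Repeats – no replicates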
OX1R antag-2: antagonists of human orexin 1 receptor; O43613; CHO/OX1R cells, Fluo-8 calcium fluorescence, orexin A; inhibition, % at 5 µM; 330,000 compounds, 0.43% hits;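 active = inhibition above its plate's threshold, mean inhibition of all tested compounds on the plate plus 3 SD, cut at about 37% in these data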;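 note: 0% = orexin A challenge wells and 100% = SB-334867-A antagonist wells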
TAAR1 antagonist: antagonists of human TAAR1. AID 624466. 360,000 compounds, 1.5% hits. inhibition, % at 3 µM. CHO RD-HGA16 TAAR1, Fluo-8 calcium fluorescence, antagonist. Q96RJ0;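 active = inhibition above a per-plate cutoff, the mean inhibition of test compounds on that plate plus 3 SD, cut at about 49% in these data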;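 note: 0% = DMSO plus EC80 beta-PEA response and 100% = DMSO alone without agonist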
Target sequence (Q96RJ0 whole entry, looked up): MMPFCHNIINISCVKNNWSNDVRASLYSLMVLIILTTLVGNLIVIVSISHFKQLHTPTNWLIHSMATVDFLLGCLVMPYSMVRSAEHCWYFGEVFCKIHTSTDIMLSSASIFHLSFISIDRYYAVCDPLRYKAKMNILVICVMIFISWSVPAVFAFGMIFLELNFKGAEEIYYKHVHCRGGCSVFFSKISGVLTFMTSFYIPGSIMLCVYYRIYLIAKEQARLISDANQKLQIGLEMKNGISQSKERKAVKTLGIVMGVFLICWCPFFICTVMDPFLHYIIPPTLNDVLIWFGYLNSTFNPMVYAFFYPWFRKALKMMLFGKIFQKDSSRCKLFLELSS
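Material: CHO RD-HGA16 cells bearing hTAAR1; compound dosing: one-point dosing, 3 µM nominal final; schedule: dye loading 75 min at 37 °C, then 30 min room temperature; measured by: calcium fluorescence with Fluo-8; control set: vehicle and agonist controls; replication: n of 1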
TAAR1 agonist: human TAAR1 agonism. CHO RD-HGA16 TAAR1, Fluo-8 calcium fluorescence; vehicle wells 0%, saturating PEA agonist 100%. activation, % at 3 µM. 360,000 compounds, 0.99% hits. AID 624467;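 active = activation above the mean activation of all test compounds in the run plus 3 SD, cut at about 38% in these data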
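Test system: RD-HGA16 (CHO) cells co-expressing Gα16 and hTAAR1 / Benchmarks: DMSO vehicle as 0%, PEA at EC100 as 100% / Repeats: no replicates (n 1) / Measure: % activation from peak over basal fluorescence ratio, DMSO-to-PEA scaled / Timing: 17-24 h plating, Fluo-8 75 min 37 °C, 30 min RT / Technique: kinetic Fluo-8 calcium fluorescence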
NTR1 agonist: agonists of human neurotensin receptor NTR1 | P30989 | NTR1-U2OS beta-arrestin-GFP spot imaging, agonist mode | activation, % at 20 µM | 330,000 compounds, 0.17% hits | AID 493036;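 active = activation at or above 40% of the spot to cytoplasm intensity ratio, with at least 20 cells analyzed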;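 note: 0% = DMSO without peptide and 100% = 100 nM NTR1 peptide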
Target sequence (P30989 whole entry, looked up): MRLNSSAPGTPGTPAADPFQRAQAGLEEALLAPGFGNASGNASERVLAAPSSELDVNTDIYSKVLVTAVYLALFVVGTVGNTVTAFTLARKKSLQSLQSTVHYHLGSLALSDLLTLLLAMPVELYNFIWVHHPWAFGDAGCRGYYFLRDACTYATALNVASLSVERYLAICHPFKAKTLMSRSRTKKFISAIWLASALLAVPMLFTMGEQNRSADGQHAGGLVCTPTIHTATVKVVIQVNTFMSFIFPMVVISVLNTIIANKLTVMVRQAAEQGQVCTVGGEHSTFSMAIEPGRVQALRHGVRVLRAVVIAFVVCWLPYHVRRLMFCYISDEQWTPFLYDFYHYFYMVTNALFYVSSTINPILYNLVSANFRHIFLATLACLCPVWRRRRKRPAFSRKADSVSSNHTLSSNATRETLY
* hit, by the source's call. Rows were chosen to be rich in hits. Some 4% of all compounds tested hit in one or more screens of this group.

Results for CCc1cc2ccc(C)cc2nc1SCC(=O)c1ccc(NC(C)=O)cc1 ?
OX1R antag-1: 36.8; CHO parental Ca: -28.3; OX1R antag-2: -10.6; TAAR1 antagonist: -22.0; TAAR1 agonist: 3.8; NTR1 agonist: 6.6

How did O=C(NNC(=S)NC(=O)c1cccnc1)c1ccc(F)cc1 do in these assays?
OX1R antag-1: 10.9; CHO parental Ca: 1.2; OX1R antag-2: -4.9; TAAR1 antagonist: -13.0; TAAR1 agonist: 0.4; NTR1 agonist: 0.2

What do the screens show for `Cc1nc(SCc2nc3ccccc3[nH]2)c2oc3ccccc3c2n1`?
OX1R antag-1: 79.4*; CHO parental Ca: -33.0; OX1R antag-2: -8.5; TAAR1 antagonist: 16.3; TAAR1 agonist: 12.5; NTR1 agonist: 0.3

How did O=P(NCc1ccccc1)(OCc1ccccc1)OCc1ccccc1 do in these assays?
TAAR1 antagonist: 9.6; TAAR1 agonist: 7.0

What do the screens show for `COc1ccc2[nH]c(=O)c(CN(Cc3cccs3)S(=O)(=O)c3c(C)ccc4nsnc34)cc2c1`?
OX1R antag-1: 17.4; CHO parental Ca: -16.0; OX1R antag-2: -18.2; TAAR1 antagonist: 54.6*; TAAR1 agonist: 29.9; NTR1 agonist: 0.1

How did COc1ccc([N+](=O)[O-])c(S(=O)(=O)c2ccc(Cl)cc2)n1 do in these assays?
OX1R antag-1: 48.0; CHO parental Ca: 45.6*; OX1R antag-2: 38.0; TAAR1 antagonist: 7.8; TAAR1 agonist: -2.9; NTR1 agonist: 13.9

How did COc1ccc(-n2cnnc2SCC(=O)Nc2ccccc2F)cc1 do in these assays?
OX1R antag-1: 11.1; CHO parental Ca: -9.1; OX1R antag-2: 8.6; TAAR1 antagonist: -0.5; TAAR1 agonist: 2.9; NTR1 agonist: -0.5

What do the screens show for `COc1cc(/C=N/NC(=O)c2cc3c(ccc4ccccc43)o2)cc(OC)c1O`?
OX1R antag-1: 52.5*; CHO parental Ca: -9.1; OX1R antag-2: 7.0; TAAR1 antagonist: 33.0; TAAR1 agonist: 9.2; NTR1 agonist: 0.4

What do the screens show for `O=C(Nc1ccc(Nc2ccccc2)cc1)c1ccccc1`?
OX1R antag-1: 3.9; CHO parental Ca: -4.8; OX1R antag-2: 0.5; TAAR1 antagonist: 1.2; TAAR1 agonist: 3.2; NTR1 agonist: 6.0

What do the screens show for `COc1ccc(CCNc2nc(-c3cccnc3)nc3ccccc23)cc1OC`?
OX1R antag-1: 36.0; CHO parental Ca: -7.1; OX1R antag-2: 4.5; TAAR1 antagonist: 63.3*; TAAR1 agonist: 15.4; NTR1 agonist: 6.4

What do the screens show for `CC1(C(=O)NCCc2ccccc2)Cc2c(-c3cccc(C(F)(F)F)c3)ccnc2O1` (stereo not given)?
TAAR1 antagonist: -18.9; TAAR1 agonist: -0.1

How did Nc1cc(C(=O)N/N=C/c2cccc([N+](=O)[O-])c2)n[nH]c1=O do in these assays?
OX1R antag-1: 51.7*; CHO parental Ca: -2.1; OX1R antag-2: -7.5; TAAR1 antagonist: -19.1; TAAR1 agonist: 3.4; NTR1 agonist: 0.7

What do the screens show for `O=C(CCc1nc(-c2cccs2)no1)Nc1cnc2ccccc2c1`?
OX1R antag-1: 18.1; CHO parental Ca: -6.7; OX1R antag-2: 0.3; TAAR1 antagonist: -15.4; TAAR1 agonist: 42.0*; NTR1 agonist: -0.2

Results for Cc1nn(C2CCS(=O)(=O)C2)c2nc(C3CC3)cc(C(=O)Nc3cccc(C#N)c3)c12 (stereo not given) ?
TAAR1 antagonist: 17.1; TAAR1 agonist: 4.9; NTR1 agonist: -0.7

What do the screens show for `Cc1ccc(N=C2NC(=O)/C(=C\c3cccs3)S2)cc1C`?
OX1R antag-1: 56.7*; CHO parental Ca: -28.4; OX1R antag-2: -21.6; TAAR1 antagonist: 23.7; TAAR1 agonist: -0.9; NTR1 agonist: 5.6

Results for c1ccc(-c2nnc3ccc(N4CCCC4)nn23)cc1 ?
OX1R antag-1: 18.6; CHO parental Ca: -14.4; OX1R antag-2: -9.9; TAAR1 antagonist: -11.1; TAAR1 agonist: 0.3; NTR1 agonist: 2.5

How did CN1CCN(C2Cc3ccccc3Sc3cc(C(F)(F)F)ccc32)CC1 (stereo not given) do in these assays?
OX1R antag-1: 1.9; CHO parental Ca: 1.8; OX1R antag-2: -4.9; TAAR1 antagonist: 30.3; TAAR1 agonist: 51.3*; NTR1 agonist: 12.0

What do the screens show for `CC(C)N(Cc1nccn1C)C(=O)c1cc(COc2ccc3ncccc3c2)on1`?
OX1R antag-1: 22.4; CHO parental Ca: 1.6; OX1R antag-2: -10.0; TAAR1 antagonist: -3.6; TAAR1 agonist: 3.6; NTR1 agonist: 1.1

How did O=C(c1ccc([N+](=O)[O-])cc1)N1CCN(C(=O)c2cccnc2)CC1 do in these assays?
OX1R antag-1: 53.2*; CHO parental Ca: 11.6; OX1R antag-2: -14.5; TAAR1 antagonist: -7.7; TAAR1 agonist: 1.3; NTR1 agonist: -1.3

What do the screens show for `COC(=O)c1ccccc1S(=O)(=O)N(CCCO)Cc1cc2c(C)ccc(C)c2[nH]c1=O`?
OX1R antag-1: 45.6*; CHO parental Ca: -16.2; OX1R antag-2: -5.5; TAAR1 antagonist: 19.5; TAAR1 agonist: 12.2; NTR1 agonist: 1.9

Results for Cc1cc(NC(=O)C2C3C(=O)N(CCC(C)C)C(C(=O)NCc4ccccc4)C34C=CC2(C)O4)no1 (stereo not given) ?
OX1R antag-1: 46.1*; CHO parental Ca: 1.8; OX1R antag-2: -2.3; TAAR1 antagonist: 4.0; TAAR1 agonist: 8.8; NTR1 agonist: 2.1

How did CN1CCN(C2=Cc3ccccc3Sc3cc(F)ccc32)CC1 do in these assays?
OX1R antag-1: 12.6; CHO parental Ca: 5.0; OX1R antag-2: -5.0; TAAR1 antagonist: 0.8; TAAR1 agonist: 32.6; NTR1 agonist: 2.0

Results for CC(C)C[C@H](NC(=O)c1nc[nH]c1C(=O)NCCCCCNC(=O)OC(C)(C)C)C(=O)OC(C)(C)C ?
OX1R antag-1: 41.4; CHO parental Ca: -38.5; OX1R antag-2: -53.3; TAAR1 antagonist: -2.6; TAAR1 agonist: 1.6; NTR1 agonist: 9.6

What do the screens show for `O=C1c2ccccc2-c2nccnc21`?
OX1R antag-1: 110.6*; CHO parental Ca: -3.7; OX1R antag-2: -8.0; TAAR1 antagonist: 9.1; TAAR1 agonist: 7.3; NTR1 agonist: -0.6

How did CC[C@@H]1C/C=C\Cc2ccccc2[C@@H](C(=O)C[C@@H](O)CC(C)=O)OC1=O do in these assays?
OX1R antag-1: 0.9; CHO parental Ca: -4.8; OX1R antag-2: -15.4; TAAR1 antagonist: -7.2; TAAR1 agonist: 0.9; NTR1 agonist: 0.7

Results for CC(Cc1cccs1)NC(=O)Nc1cccc(Cl)c1 (stereo not given) ?
OX1R antag-1: 27.0; CHO parental Ca: 2.8; OX1R antag-2: -10.7; TAAR1 antagonist: 7.2; TAAR1 agonist: 10.1; NTR1 agonist: -2.0

Results for COc1ccc(CNC(=O)COc2ccc(S(=O)(=O)N3CCCCC3)cc2)cc1 ?
OX1R antag-1: 18.8; CHO parental Ca: -14.2; OX1R antag-2: -14.5; TAAR1 antagonist: -4.3; TAAR1 agonist: 0.2; NTR1 agonist: -0.1

How did O=C(Nc1ccncc1)Nc1cccc(Cl)c1Cl do in these assays?
TAAR1 antagonist: 12.4; TAAR1 agonist: 25.7; NTR1 agonist: 1.3

How did CN(C)S(=O)(=O)c1cccc(NC(=O)C2CCCN(C(=O)c3ccc(Cl)cc3)C2)c1 (stereo not given) do in these assays?
TAAR1 antagonist: -4.1; TAAR1 agonist: 6.3

How did O=[S@]1Oc2ccccc2-c2ccccc21 do in these assays?
OX1R antag-1: 6.1; CHO parental Ca: -5.1; OX1R antag-2: 8.8; TAAR1 antagonist: 12.4; TAAR1 agonist: 51.0*; NTR1 agonist: -0.4

Bioassay records: PubChem BioAssay, several laboratories
